From PubChem BioAssay
RORa activator – activates the human nuclear receptor RORA; AID 560; 1.5% of 65,000 active; activation, % at 10 µM; CHO-K1 Gal4-RORA LBD luciferase reporter, luminescence; percent increase over mock-subtracted basal signal; P35398;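 active = activation above the mean of all tested compounds plus 3 SD, cut at about 49% in these data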
Target sequence (P35398 whole entry, looked up, the tested form may be a part): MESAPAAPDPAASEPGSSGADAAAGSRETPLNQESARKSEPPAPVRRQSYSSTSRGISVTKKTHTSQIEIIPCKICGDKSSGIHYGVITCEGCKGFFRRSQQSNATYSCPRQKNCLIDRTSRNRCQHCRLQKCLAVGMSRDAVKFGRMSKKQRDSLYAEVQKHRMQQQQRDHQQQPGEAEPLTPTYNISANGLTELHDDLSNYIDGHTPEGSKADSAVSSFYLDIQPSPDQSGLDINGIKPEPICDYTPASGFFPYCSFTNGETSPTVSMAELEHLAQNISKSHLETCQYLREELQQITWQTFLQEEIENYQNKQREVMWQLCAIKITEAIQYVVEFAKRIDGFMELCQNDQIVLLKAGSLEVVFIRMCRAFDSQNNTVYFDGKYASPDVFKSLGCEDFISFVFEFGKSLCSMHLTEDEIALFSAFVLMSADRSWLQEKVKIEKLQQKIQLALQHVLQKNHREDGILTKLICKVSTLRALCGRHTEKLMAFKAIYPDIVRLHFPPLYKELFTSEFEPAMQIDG
S1P3 agonist – S1P3 (human) receptor agonism; AID 373; S1P3 NFAT-BLA reporter cells, FRET ratio; relative to 1 µM S1P, basal subtracted; 0.1% of 60,000 active; activation, % at 4.5 µM;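 active = activation above the screen-wide mean plus 3 SD, cut at about 4.5% in these data, passing the limit was not always enough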
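material = human S1P3 NFAT-BLA reporter CHO cells | schedule = 4 h compound at 37 °C, 2 h substrate at RT | measured by = fluorescent BLA substrate, ex 405 nm, em 460/535 nm ratio | controls = 1 µM S1P reference | replication = primary once, confirmation triplicate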
M1 agonist – activates the M1 muscarinic receptor. CHO-M1 cells, Fluo-4 calcium fluorescence, agonist mode; hits give high values. B-score at 10 µM. 3% of 64,000 active;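 active = fluorescence rise, raw or as B-score row- and column-corrected plate score, outside the 99.7% band of its plate's samples, either direction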
S1P1 ag pot – activates or potentiates agonism at human S1P1 receptor | 0.57% of 56,000 active | activation, % at 9.5 µM | S1P1 CRE-bla cells, forskolin, beta-lactamase FRET, potentiator mode; S1P1 agonist co-added at EC20, 2 nM; 100% = saturating reference agonist, 0% = basal;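 active = activation above a cutoff set at the mean activation of all tested compounds plus 3 SD, cut at about 54% in these data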;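 also: forskolin at 4 µM as EC80 and the EC20 agonist is SEW2871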
SF-1 act – activators of human nuclear receptor SF-1 | Q13285 | activation, % at 10 µM | 1.9% of 65,000 active | CHO-K1 Gal4-SF-1 LBD luciferase reporter; % increase over DMSO SF-1-specific signal;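 active = activation above the mean activation of all tested compounds plus 3 SD, cut at about 50% in these data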
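Material: Transient Gal4-SF-1 LBD reporter, CHO-K1 | Input: 4,000 cells/well | Dosing: One dose, 10 µM compound, 1% DMSO | Incubation: 20 h compound treatment, 37 °C | Detection: SteadyLite luciferase luminescence | Evaluation: Percent activation relative to DMSO median and mock-transfected background | Benchmarks: DMSO-treated SF-1-transfected cells as negative, DMSO-treated mock-transfected cells lacking SF-1 as background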
M1 antag – M1 muscarinic receptor (rat) antagonism; CHO-M1 cells, Fluo-4 calcium, ACh EC80 antagonist mode; hits give low values; 3.4% of 64,000 active; P08482; B-score at 10 µM;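 active = calcium fluorescence response, raw or row-and-column corrected B-score, differing from the plate sample mean either way at a set confidence level, mostly lower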
M1 antag confirm – confirmation of rat M1 muscarinic receptor antagonists; shares compounds with M1 antag; CHO-M1 cells, Fluo-4 calcium, ACh EC80 antagonism; hits give low values; calcium response (max-min fluorescence) at 10 µM; 43% of 1,700 active; AID 677;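 active = calcium response below the same-plate mean of wells given acetylcholine alone at its 80%-effect dose, minus 3 SD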
mGluR4 antag – acts on human mGluR4 in M1 antagonist selectivity test; shares compounds with M1 antag; fluorescence response (max-min) at 10 µM; AID 678; 0.9% of 1,700 active; CHO-mGluR4 calcium flux, Fluo-4 fluorescence, glutamate EC80; hits give low values;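 active = fluorescence response below the plate's average for near-maximal glutamate wells, less 3 SD of those wells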;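 also: raw unnormalized fluorescence span taken in the window right after glutamate addition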
Of the large screens only hits and unclear results are named; the others gave an inactive call (follow-up assays come after a bar, where shown). In the library only some 8.8% were active in any assay of this set; here they are far more common.

Cc1nc2sccn2c(=O)c1CCN1CCC(=C(c2ccccc2)c2ccc(F)cc2)CC1	M1 antag -10 | M1 antag confirm 138 | mGluR4 antag inactive
COC(=O)c1sccc1NC(=O)c1ccc2c(c1)OCO2	none (no result: RORa activator, S1P3 agonist, S1P1 ag pot, SF-1 act)
CC(=O)NC12CC3CC(C1)CC(C(=O)OCC(=O)Nc1ncc(Cl)cc1Cl)(C3)C2	none
CCCn1c(=NC(C)=O)c(C#N)cc2c(=O)n3cccc(C)c3nc21	none
COc1cccc(-n2ccnc2SCC(=O)NCc2ccccc2)c1	M1 antag -2.7 | M1 antag confirm inactive | mGluR4 antag inactive
Cn1c(N)c(C(=O)COC(=O)Cn2cc(C(F)(F)F)ccc2=O)c(=O)n(C)c1=O	none
N#C/C(C(=O)c1ccccc1)=C1/CCCCCN1	SF-1 act 61, M1 antag -2.4 | M1 antag confirm inactive | mGluR4 antag inactive
CCCc1oc2c(c(=O)c1CC)C(=O)CC(C)(C)C2	none
Nc1nnc(-c2ccncc2)s1	none
CCn1c(SCc2ccccc2)nnc1-c1ccc(S(=O)(=O)N2CCCCC2)cc1	M1 antag -2 | M1 antag confirm inactive | mGluR4 antag inactive
O=S(=O)(c1ccc(OCC(O)CN2CCc3ccccc3C2)cc1)N1CCOCC1 (stereo not given)	M1 antag -3.7 | M1 antag confirm 422 | mGluR4 antag inactive
Cc1cc(C(C)(C)C)cc(C)c1CC1=NCCN1	M1 antag -8.4 | M1 antag confirm 412 | mGluR4 antag inactive
CCOc1ccc(OCC)c(NC(=O)C2CCCN(c3nc(C)cc(C)n3)C2)c1 (stereo not given)	none
COc1ccc(NCc2ccc(OC)c(OC)c2)cc1	none
COc1cccc(NC(=O)c2oc3ccccc3c2NC(=O)C(C)(C)C)c1	M1 antag -3.8 | M1 antag confirm inactive | mGluR4 antag inactive
N#Cc1ccccc1NC(=O)Nc1cccc(Cl)c1	none (no result: RORa activator, S1P3 agonist, S1P1 ag pot, SF-1 act)
CC(C)n1c(-c2ccco2)csc1=Nc1cccnc1	M1 antag -3.3 | M1 antag confirm 471 | mGluR4 antag inactive
CN(C)CCCNCCCNC(=O)/C(=N\O)c1ccccn1	none (no result: M1 agonist, M1 antag)
CCCSc1nnc2c(n1)OC(c1cccn1C)N(C(C)=O)c1ccccc1-2 (stereo not given)	M1 antag -10 | M1 antag confirm 23 | mGluR4 antag inactive
O=C(Nc1ccc(S(=O)(=O)Nc2ccc(Cl)cc2)cc1)C1CCCO1 (stereo not given)	M1 antag -1.1 | M1 antag confirm inactive | mGluR4 antag inactive
COCCN(CCOC)C(=O)c1sc2nc(-c3ccccc3)cn2c1C	none
Cc1csc(NC(=O)CSc2nnc(-c3ccoc3C)n2Cc2ccco2)n1	none (no result: M1 agonist, M1 antag)
O=C(CN1CCN(Cc2ccc3c(c2)OCO3)CC1)N1CCc2[nH]c3ccccc3c2C1	none
CC(=O)c1cc(C)ccc1OC(=O)c1cccc2nc(C)oc12	M1 antag -4.2 | M1 antag confirm inactive | mGluR4 antag inactive
O=S1(=O)N=C(N2CCc3ccccc3C2)c2ccccc21	M1 antag -2.1 | M1 antag confirm 600 | mGluR4 antag inactive
Cc1ccc(-c2nnn(CC(=O)N(Cc3ccccc3)C(C(=O)NC3CCCC3)c3ccncc3)n2)o1 (stereo not given)	none
O=C(Nc1ccc(S(=O)(=O)N2CCCCCC2)cc1)C1CCCO1 (stereo not given)	M1 antag -3.2 | M1 antag confirm inactive | mGluR4 antag inactive
CC1CCN(CCCNC(=O)c2coc3nc4ccccc4nc23)CC1	M1 antag -4.8 | M1 antag confirm 390 | mGluR4 antag inactive
O=C(CCC1CCCC1)Nc1ccc(Br)cn1	none
CC1CCCN(CCCNC(=O)c2coc3nc4ccccc4nc23)C1 (stereo not given)	M1 antag -1.8 | M1 antag confirm 365 | mGluR4 antag inactive
